This is an account of results in ChEMBL document CHEMBL4610085, “Boholamide A, an APD-Class, Hypoxia-Selective Cyclodepsipeptide” (J Nat Prod, 2020).

The test system of data set [1] is U-87 MG. As to the kind of experiment: Selectivity index, ratio of IC50 for cytotoxicity against human U87MG cells under normoxia condition to IC50 for cytotoxicity against human U87MG cells under hypoxia condition incubated for 48 hrs by MTT assay. The format is functional, U-87MG ATCC.
Data set [2] deals with U-87 MG. As to the kind of experiment: Cytotoxicity against human U87MG cells assessed as reduction in cell viability after 48 hrs under hypoxia condition by MTT assay. The format is functional, cell-based, U-87MG ATCC. In outline:
(§1)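 U87MG in DMEM with 10% FBS, 2 mM L-glutamine, penicillin/streptomycin; seeded 10,000 cells/well, 24 h at 37 °C, then exposed to compound at varying concentrations for 48 h at 37 °C either in a CO₂ incubator (normoxia) or a hypoxic chamber. MTT (0.5 mg/mL in PBS) added 2 h, DMSO solubilisation, absorbance 570 nm; IC50 by curve fitting; triplicate biological replicates.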
(In general: Tetrazolium dyes change colour on reduction, which living cells bring about.)

Data set [3] relates to U-87 MG. As to the kind of experiment: Cytotoxicity against human U87MG cells assessed as reduction in cell viability after 48 hrs under normoxia condition by MTT assay. The format is functional, cell-based, U-87MG ATCC. In short, it runs like this: as §1
Data set [4] deals with DRG neuron. As to the kind of experiment: Induction of cell death in STOCK Tg(CalcaEGFP)FG104Gsat/Mmucd) mouse DRG neurons N15 cells harboring CGRP-GFP at 1 uM 7 secs by Alexa-Flour 647 Isolectin B4 staining based light micrographic method. The format is functional. In outline:
(§2)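 Lumbar DRG L1–L6 from CGRP-GFP mice, dissociated with 0.25% trypsin for 20 min and triturated. Cultured ~16–24 h at 37 °C, 5% CO2, in MEM/10% FBS/HEPES/glucose, pH 7.4, then loaded with 4 μM Fura2-AM for 1 h. Ratio 340/380 nm excitation, 510 nm emission, recorded at room temperature during ~1 h pharmacology sequence. IB4 stain afterwards; cells classed by AITC, menthol, capsaicin, kM-RIIIJ, IB4 and CGRP-GFP.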

Data set [5] is described as follows: Induction of calcium influx in STOCK Tg(CalcaEGFP)FG104Gsat/Mmucd) mouse DRG neurons harboring CGRP-GFP assessed as increase in cytoplasmic Ca2+ in at 500 nM after 7 secs by Alexa-Flour 647 Isolectin B4 staining based assay relative to control. The format is functional, DRG neuron. In short, it runs like this: as §2
Data set [6] can be described thus: Induction of calcium influx in STOCK Tg(CalcaEGFP)FG104Gsat/Mmucd) mouse DRG neurons harboring CGRP-GFP assessed as increase in cytoplasmic Ca2+ at 500 nM after 7 secs by Alexa-Flour 647 Isolectin B4 staining based assay relative to control. The format is functional, DRG neuron. In outline: as §2
Data set [7] relates to DRG neuron. As to the kind of experiment: Induction of calcium influx in STOCK Tg(CalcaEGFP)FG104Gsat/Mmucd) mouse DRG neurons harboring CGRP-GFP assessed as increase in cytoplasmic Ca2+ pulse at 10 nM after 15 secs by […]. The format is functional, cell-based. In short, it runs like this: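 DRG neurons from CGRP-GFP mice, Fura2-AM loaded, imaged as 340/380 nm ratio. Compound applied as a 15-second pulse, with concentrations down to ~10 nM tested. Neuron classes assigned by pharmacological markers and IB4/CGRP-GFP.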

For data set [8], the system named is Cerebral cortex. As to the kind of experiment: Induction of cell death in mouse brain cortex assessed as increase in cell lysis at 1 uM after 5 secs by Alexa-Flour 647 Isolectin B4 staining based assay. The format is functional, tissue-based.
Data set [9] can be described thus: Cytotoxicity against human CH157 cells assessed as reduction in cell viability after 48 hrs by MTT assay. The format is functional, cell-based.
Another data set concerns CHO. As to the kind of experiment: Cytotoxicity against […] assessed as reduction in cell viability after 48 hrs by MTT assay. The format is cell-based. The settings on record: Cricetulus griseus. In short, it runs like this: (§3)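 Cells seeded at 10,000/well, left 24 h at 37 °C, then exposed to a range of concentrations for 48 h at 37 °C, either in a CO2 incubator (normoxia) or in a hypoxic chamber. MTT (0.5 mg/mL in PBS) was added for 2 h, DMSO was added, and absorbance was read at 570 nm. IC50 was fitted from the curves. Triplicate biological replicates.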

For data set [10], the system named is Cerebral cortex. As to the kind of experiment: Induction of cell death in mouse brain cortex assessed as increase in cytoplasmic Ca2+ accumulation at 1 uM by Alexa-Flour 647 Isolectin B4 staining based assay. The format is functional, tissue-based.
Another data set has as its system Huh-7. As to the kind of experiment: Cytotoxicity against human HuH7 cells assessed as reduction in cell viability after 48 hrs by MTT assay. The format is functional, cell-based. The settings on record: Huh-7, 48 h. In short, it runs like this: as §3
Data set [11] can be described thus: Induction of calcium influx in STOCK Tg(CalcaEGFP)FG104Gsat/Mmucd) mouse DRG neurons harboring CGRP-GFP assessed as increase in cytoplasmic Ca2+ at 1 uM after 7 secs by Alexa-Flour 647 Isolectin B4 staining based assay relative to control. The format is functional, DRG neuron. In short, it runs like this: as §2
Data set [12] can be described thus: Toxicity in TuAB zebra fish embryo at 10 to 1000 nM dosed at 6 hpf and measured after 1 day postfertilization by bright field microscopic method. The format is organism-based, Danio rerio. The settings on record: zebrafish, in vivo, 24 h, 1 µM. In outline:
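TuAB zebrafish embryos exposed to compound or DMSO vehicle from 6 hpf to 1 dpf at 28.5 °C, then assessed by bright-field stereomicroscope imaging.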

Data set [13] has as its system DRG neuron. As to the kind of experiment: Irreversible induction of calcium influx in STOCK Tg(CalcaEGFP)FG104Gsat/Mmucd) mouse DRG neurons harboring CGRP-GFP assessed as increase in cytoplasmic Ca2+ pulse at 1 uM after 15 secs by […]. The format is functional, cell-based. In outline: as §2
The subject of a further data set is A549. As to the kind of experiment: Cytotoxicity against human A549 cells assessed as reduction in cell viability after 48 hrs by MTT assay. The format is functional, cell-based. The conditions noted are these: A549, 48 h. In outline:
as §3

The structures appear in SMILES notation. The source made the active and inactive calls. The rule behind the calls is not given here.

By IC50 is commonly meant the concentration needed to halve the response being measured. Turning to `COc1cccc2c1C(=O)c1c(O)c3c(c(O)c1C2=O)C[C@@](O)(C(=O)CO)C[C@@H]3O[C@H]1C[C@H](N)[C@H](O)[C@H](C)O1` [DOXORUBICIN], the “Ratio IC50” value with U-87 MG [1] is on record as 0.45. Besides, the IC50 was 0.98 µM in the data set with U-87 MG [2] and 0.45 µM with U-87 MG [3].
For `Cn1nnc2c(C(N)=O)ncn2c1=O` [TEMOZOLOMIDE] the same measures were 0.6, 1100 µM and 640 µM.
For `C=C1/C=C/C(=O)NCC(=O)N[C@@H](C(C)C)C(=O)O[C@@H]([C@H](C)C[C@@H](C)CCC)[C@H](OC)C(=O)N1`, the outcome with DRG neuron [4], in the data set on DRG neuron [7], in the data set with Cerebral cortex [8], with Cerebral cortex [10] and in the data set on DRG neuron [13] was Active. In the data set with U-87 MG [1], the “Ratio IC50” value came to 3.6. Besides, the Activity in [5] is 61%; in data set [6] it was 8%; in data set [11], 34%; in [12], “Non-Toxic”. For the same compound, the IC50 in data set [9] came out at 0.098 µM; in the data set on CHO, 0.39 µM; in the data set on Huh-7, 0.19 µM; in the data set on U-87 MG [2], 0.12 µM; with U-87 MG [3], 0.41 µM; with A549 it was 0.39 µM.
